From PubChem BioAssay
The entries come from a sample that favours hits as a whole.
B2AR ag: agonists of human beta-2 adrenergic receptor inducing internalization | actives 0.43% (n = 340,000) | Am2.2-beta2AR cells, FAP receptor internalization, flow cytometry | AID 504454 | response, % (no concentration beside the values) | P07550;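 active means response above a set limit, near 3 SD of response in nonfluorescent compounds, cut at about 42% in these data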
Target sequence (P07550 whole entry, looked up): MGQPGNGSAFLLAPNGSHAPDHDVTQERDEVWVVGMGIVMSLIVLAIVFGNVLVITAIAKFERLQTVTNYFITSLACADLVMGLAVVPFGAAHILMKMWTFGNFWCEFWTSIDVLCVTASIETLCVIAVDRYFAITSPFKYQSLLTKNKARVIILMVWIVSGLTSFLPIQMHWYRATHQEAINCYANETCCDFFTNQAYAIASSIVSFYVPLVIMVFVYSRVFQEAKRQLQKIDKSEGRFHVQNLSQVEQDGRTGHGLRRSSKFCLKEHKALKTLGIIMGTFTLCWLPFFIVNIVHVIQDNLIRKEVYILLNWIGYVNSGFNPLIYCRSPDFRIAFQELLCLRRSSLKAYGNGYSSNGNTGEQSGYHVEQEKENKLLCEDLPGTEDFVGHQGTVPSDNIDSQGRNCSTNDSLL
XBP1 UPR activ: adaptive UPR (XBP1) activation | CHO-XBP1 luciferase reporter, IRE1-XBP1 UPR activation, luminescence; percent of tunicamycin response, DMSO as zero | activation, % at 20 µM | actives 0.33% (n = 330,000) | AID 463104;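 active means versus positive control, 20 µM dose yields 30% or more activation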;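 further: 100% = tunicamycin at 10 µg/mL and 0% = DMSO only wells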
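Assay system: IRE1-XBP1 luciferase reporter CHO line. Input: 1000 cells/well. Buffer or medium: F12 with 10% serum. Doses: 20 µM, 1% DMSO. Times: overnight seeding at 37 °C, 6 h compound treatment at 37 °C. Technique: Steady-Glo luciferase glow luminescence, 10 min after reagent addition.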
UPR CHOP act: activators of apoptotic arm of unfolded protein response (CHOP); activation, % at 10 µM; actives 0.34% (n = 330,000); AID 449763; CHO-CHOP luciferase reporter, UPR activation, luminescence; percent of tunicamycin response over DMSO baseline;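 active means at 10 µM dose, activation of 40% or more, normalized to positive control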;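 further: 100% = tunicamycin at 10 µg/mL and 0% = DMSO alone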
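Test system: CHO-CHOP cells, stable luciferase reporter of PERK-eIF2a-CHOP signalling | Quantity: 500 CHO-CHOP cells per well | Buffer or medium: F12 plus 10% serum | Compound dosing: 10 µM single point, 0.5% DMSO | Schedule: 6 h compound treatment, 37 °C | Signal: Luciferase luminescence | Control set: Tunicamycin high control, DMSO low control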
VLA-4 inh: inhibition in a human VLA-4 binding assay; P13612; actives 0.2% (n = 330,000); VLA-4 expressing cells, ligand binding flow cytometry; inhibition, % (about 7 µM as worked out from the volumes in the protocol); AID 2557; in the data active means inhibition above about 50%
CHOP inh: blocks CHOP induction under ER stress | CHO-K1 CHOP-promoter luciferase, tunicamycin-induced, 15-18 h | inhibition, % at 10 µM | actives 3.8% (n = 220,000) | AID 2732;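 active means compounds that reduced the stress-induced luciferase reporter signal by more than about 70% of percent inhibition, limit read from the data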;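 further: 0% = tunicamycin plus vehicle and 100% = wells without tunicamycin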
CHOP confirm: confirmation of CHOP induction inhibitors. inhibition, % at 10 µM. shares compounds with CHOP inh. actives 45% (n = 2,100). CHO-CHOP promoter luciferase reporter, tunicamycin-induced, luminescence;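 active means mean of three repeat readings of reporter signal inhibition above a set limit, cut at about 70% in these data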;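 further: 0% = tunicamycin plus vehicle and 100% = wells lacking tunicamycin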
Numbers without * were called inactive.

C#CCSc1nncn1C(=O)/C=C/c1ccccc1 was read as XBP1 UPR activ 1.0, UPR CHOP act 5.4, VLA-4 inh 17.3, CHOP inh 105.0* and CHOP confirm -7.9.
Screening CCN(CC(=O)Nc1ccc(NC(C)=O)cc1)C(=O)C1COc2ccccc2O1 (stereo unspecified) returned B2AR ag 0.7, XBP1 UPR activ -0.4, UPR CHOP act -0.5 and VLA-4 inh -13.4.
`CCN(CC(=O)NCc1ccc(Cl)cc1)C(=O)CN1C(=O)NC(CC)(c2ccccc2)C1=O` (stereo unspecified) gave B2AR ag 11.1, XBP1 UPR activ -1.0, UPR CHOP act -1.1 and VLA-4 inh 16.6.
`COc1cc(-c2nc3c(c(C)nn3-c3ccccc3)c3cc(OC)c(OC)cc23)ccc1O` gave B2AR ag 17.3, XBP1 UPR activ 12.7, UPR CHOP act 2.7, VLA-4 inh 1.1, CHOP inh 99.2* and CHOP confirm 82.8*.
`Cc1ccccc1OCC(=O)OC(C)C(=O)NC1CCCC1` (stereo unspecified) gave B2AR ag 1.5, XBP1 UPR activ -1.7, UPR CHOP act -0.5 and VLA-4 inh 8.5.
Screening CCSc1nnc(NC(=O)C2CC2c2ccccc2)s1 (stereo unspecified) returned B2AR ag 2.6, XBP1 UPR activ -0.8, UPR CHOP act 3.1, VLA-4 inh 16.9, CHOP inh 102.0* and CHOP confirm -63.7.
Screening CC(C)COC(=O)/C(C#N)=C/c1c[nH]c2ccccc12 returned B2AR ag -11.6, XBP1 UPR activ 6.0, UPR CHOP act 3.7, VLA-4 inh 6.0, CHOP inh 100.7* and CHOP confirm -21.7.
COc1ccc(COC(=O)c2ccc(C)c(S(=O)(=O)N3CCOCC3)c2)cc1F was read as B2AR ag 5.5, XBP1 UPR activ 4.1, UPR CHOP act 1.2 and VLA-4 inh 10.5.
Screening CC(C)Cn1c(=O)[nH]c(=O)c2c(C(F)(F)F)cc(-c3ccccc3)nc21 returned B2AR ag 1.2, XBP1 UPR activ 16.0, UPR CHOP act 1.4, VLA-4 inh -4.7, CHOP inh 99.5* and CHOP confirm 100.3*.
C=CCN1C(=O)/C(=C/c2ccc(OC(C)=O)c(OCC)c2[N+](=O)[O-])SC1=S was read as B2AR ag 25.9, CHOP inh 100.5* and CHOP confirm 113.9*.
Screening CCSc1nc2ccccc2n1C(=O)/C=C/c1ccc(OC)c(OC)c1 returned B2AR ag 42.3*, XBP1 UPR activ -2.2, UPR CHOP act 2.8, VLA-4 inh 3.0, CHOP inh 105.0* and CHOP confirm 113.7*.
Screening CC1(c2ccccc2)CC(C)(C)n2c(O)c(C3=NC(=S)NC3=O)c3cccc1c32 (stereo unspecified) returned B2AR ag 10.2, XBP1 UPR activ 19.1, UPR CHOP act 1.9, VLA-4 inh 4.5, CHOP inh 103.9* and CHOP confirm 109.4*.
Screening Cc1cc(C)n(-c2nc(Nc3ccccc3C)nc(-n3nc(C)cc3C)n2)n1 returned XBP1 UPR activ -3.2, UPR CHOP act 5.2, VLA-4 inh -2.4, CHOP inh 98.6* and CHOP confirm 36.2.
`CC(C)Cc1ccc(C(C)C(=O)Nc2nccs2)cc1` (stereo unspecified) gave B2AR ag -3.9, XBP1 UPR activ 0.3, UPR CHOP act 0.2, VLA-4 inh 0.0, CHOP inh 96.2* and CHOP confirm 94.1*.
Cc1cccn2c(=O)c3cc(C(=O)NC4CCCC4)c(=N)n(CC4CCCO4)c3nc12 (stereo unspecified) was read as B2AR ag -44.9, XBP1 UPR activ -0.5, UPR CHOP act 2.4 and VLA-4 inh 12.2.
`CCc1cc(SC#N)cc(CC)c1NC(=O)CCl` gave B2AR ag 30.0, XBP1 UPR activ 1.0, UPR CHOP act 3.7, VLA-4 inh -10.6, CHOP inh 96.6* and CHOP confirm 42.6.
Screening Cc1nn(Cc2ccc(Cl)cc2Cl)c(C)c1NC(=O)c1ccc(COc2cc(Cl)ccc2Cl)o1 returned B2AR ag 18.9, XBP1 UPR activ -1.9, UPR CHOP act 4.9, VLA-4 inh 3.1 and CHOP inh 43.5.
CCCC(=O)OCCNc1cc(Sc2nc3ccccc3[nH]2)c2nonc2c1[N+](=O)[O-] was read as B2AR ag 36.7, XBP1 UPR activ -8.6, UPR CHOP act 30.9, VLA-4 inh -7.5, CHOP inh 109.9* and CHOP confirm 137.6*.
O=C(Oc1ccc(Cl)c2cccnc12)c1cccc([N+](=O)[O-])c1 was read as B2AR ag -1.0, XBP1 UPR activ 8.1, UPR CHOP act 19.6, VLA-4 inh 0.0 and CHOP inh 49.5.
`O=C1CC(c2ccccc2)CC(O)=C1C=Nc1ccccc1` (stereo unspecified) gave B2AR ag -9.2, XBP1 UPR activ 25.9, UPR CHOP act 34.5, VLA-4 inh 7.7 and CHOP inh 59.5.
Screening O=c1c2ccccc2sn1-c1ccccc1 returned B2AR ag -20.2, XBP1 UPR activ -2.2, UPR CHOP act 9.2, VLA-4 inh 28.1, CHOP inh 108.1* and CHOP confirm 20.1.
`CCCC(=O)N1CCN(c2ccc(NC(=O)c3cc4ccccc4o3)cc2Cl)CC1` gave B2AR ag 27.4, XBP1 UPR activ -8.5, UPR CHOP act -6.1, VLA-4 inh -9.4 and CHOP confirm 109.2*.
`Cc1ccc(-c2nc(-c3ccccn3)no2)cc1` gave B2AR ag -7.8, XBP1 UPR activ -10.0, UPR CHOP act -9.7, VLA-4 inh 15.6 and CHOP confirm 124.3*.
`Cc1cc(O)c2c(c1)C(=O)[C@@]13Oc4c5c(c(O)c6c(O)cc(C)cc46)C(=O)C[C@H](O)[C@H]5[C@@H]1[C@@H](O)CC(=O)C3=C2O` gave B2AR ag 3.2.
Screening CN(C(=O)c1ccc(NC(=O)Cc2ccc(NC(=O)C3CCCN(C(=O)C4CC4)C3)cc2)cc1)C1CC1 (stereo unspecified) returned B2AR ag -16.6, XBP1 UPR activ -1.9, UPR CHOP act 2.4 and VLA-4 inh 11.2.
For Cc1ccc(Cl)cc1N1CCN(C(CC(C)C)c2nnnn2CC2CCCO2)CC1 (stereo unspecified) the results were B2AR ag 4.1, XBP1 UPR activ 0.4, UPR CHOP act 0.8, VLA-4 inh -12.0 and CHOP inh 37.2.
Screening Cc1ccc(N2CC(=O)Nc3c(oc4nc(-c5ccccc5)cc(C)c34)C2=O)cc1 returned B2AR ag -1.4, XBP1 UPR activ 2.1, UPR CHOP act 2.8, VLA-4 inh 3.2, CHOP inh 97.2* and CHOP confirm -68.8.
Screening Cc1nn(Cc2c(Cl)cccc2Cl)c(C)c1NC(=O)c1cc(C(C)C)on1 returned B2AR ag 5.5, XBP1 UPR activ -3.2, UPR CHOP act 0.5, VLA-4 inh 10.7 and CHOP confirm 95.5*.
c1ccc(SCc2nc(-c3cccnc3)no2)cc1 was read as B2AR ag -8.4, XBP1 UPR activ -3.3, UPR CHOP act 0.7, VLA-4 inh 7.4 and CHOP inh 47.5.
Cc1nn(-c2ccccc2)c(C)c1/C=N/n1c(-c2ccc(Cl)cc2)n[nH]c1=S was read as B2AR ag -3.2, XBP1 UPR activ 8.9, UPR CHOP act 0.2, VLA-4 inh 10.3, CHOP inh 103.0* and CHOP confirm 47.7.
